The values that follow come from ChEMBL document CHEMBL4350961, “Discovery of Pyrrolo[3,2- d]pyrimidin-4-one Derivatives as a New Class of Potent and Cell-Active Inhibitors of P300/CBP-Associated Factor Bromodomain” (J Med Chem, 2019).

The target in assay [1] is Histone acetyltransferase KAT2A (Homo sapiens, UniProt Q92830). Put plainly: Binding affinity to human N-terminal His-tagged GCN5 by isothermal titration calorimetry. On the technique in general: In ITC the heat of successive injections is recorded.
Assay [2] deals with Peregrin (Homo sapiens) (UniProt P55201). Put plainly: Binding affinity to human N-terminal His-tagged BRPF1 assessed as change in melting temperature at 10 uM by SYPRO orange dye-based fluorescence assay. In short, it runs like this:
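Thermal shift with His-tagged human bromodomain at 2 μM final in 10 mM HEPES pH 7.5, 500 mM NaCl. Compound at 10 μM final with 0.1% DMSO; SYPRO Orange at 1:1000. Equilibrated 3 min at 25 °C, then heated from 25 to 95 °C at 1 °C/min. Melting temperature shift taken from fluorescence; at least duplicate.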

In assay [3] the target is Histone acetyltransferase KAT2B (Homo sapiens, UniProt Q92831). The experiment in a line: Binding affinity to human partial length PCAF (G715 to D831 residues) expressed in bacterial expression system at 1 uM by BROMOscan assay. In short, it runs like this: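 BROMOscan bromodomain cross-screen run by an outside service, compound at 1 µM against 32 recombinant bromodomains. Binding given as percent of control.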
Chain of Histone acetyltransferase KAT2B (Q92831 whole entry, looked up, the tested form may be a part): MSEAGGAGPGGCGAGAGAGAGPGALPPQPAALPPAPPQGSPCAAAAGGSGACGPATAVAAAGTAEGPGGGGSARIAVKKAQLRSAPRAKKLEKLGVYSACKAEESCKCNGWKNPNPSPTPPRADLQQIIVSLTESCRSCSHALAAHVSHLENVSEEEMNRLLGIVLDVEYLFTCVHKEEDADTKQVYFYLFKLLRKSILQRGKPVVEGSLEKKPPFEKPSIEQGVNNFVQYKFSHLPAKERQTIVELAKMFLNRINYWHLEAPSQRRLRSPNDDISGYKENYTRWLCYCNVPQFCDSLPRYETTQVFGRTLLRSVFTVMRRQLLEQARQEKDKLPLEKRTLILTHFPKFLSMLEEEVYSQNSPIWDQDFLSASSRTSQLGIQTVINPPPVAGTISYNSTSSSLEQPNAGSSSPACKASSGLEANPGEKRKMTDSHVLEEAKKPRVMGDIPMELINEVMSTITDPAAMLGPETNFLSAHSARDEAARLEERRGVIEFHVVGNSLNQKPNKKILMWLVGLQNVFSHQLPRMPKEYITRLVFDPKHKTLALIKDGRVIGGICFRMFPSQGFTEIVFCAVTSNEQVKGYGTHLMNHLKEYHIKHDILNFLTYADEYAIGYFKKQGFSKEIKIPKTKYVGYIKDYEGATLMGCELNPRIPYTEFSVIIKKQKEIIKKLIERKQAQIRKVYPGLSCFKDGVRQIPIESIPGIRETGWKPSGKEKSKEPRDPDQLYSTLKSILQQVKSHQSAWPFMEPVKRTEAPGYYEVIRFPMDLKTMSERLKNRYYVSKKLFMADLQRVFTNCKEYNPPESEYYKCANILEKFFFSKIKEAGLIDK

For assay [4], the system named is Tyrosine-protein kinase ABL1 (Homo sapiens), P00519 [H396P]. Put plainly: Inhibition of recombinant human ABL H396P mutant (27 to end residues) at 10 uM using EAIYAAPFAKKK as substrate measured after 40 mins in presence of [gamma33P]ATP by scintillation counting method.
For assay [5], the target named is Activated CDC42 kinase 1 (Homo sapiens) (UniProt Q07912). Put plainly: Inhibition of recombinant human ACK1 (1 to 389 residues) at 10 uM using EFPIYDFLPAKKK as substrate measured after 40 mins in presence of [gamma33P]ATP by scintillation counting method.
Chain of Activated CDC42 kinase 1 (Homo sapiens) (Q07912 whole entry, looked up, the tested form may be a part): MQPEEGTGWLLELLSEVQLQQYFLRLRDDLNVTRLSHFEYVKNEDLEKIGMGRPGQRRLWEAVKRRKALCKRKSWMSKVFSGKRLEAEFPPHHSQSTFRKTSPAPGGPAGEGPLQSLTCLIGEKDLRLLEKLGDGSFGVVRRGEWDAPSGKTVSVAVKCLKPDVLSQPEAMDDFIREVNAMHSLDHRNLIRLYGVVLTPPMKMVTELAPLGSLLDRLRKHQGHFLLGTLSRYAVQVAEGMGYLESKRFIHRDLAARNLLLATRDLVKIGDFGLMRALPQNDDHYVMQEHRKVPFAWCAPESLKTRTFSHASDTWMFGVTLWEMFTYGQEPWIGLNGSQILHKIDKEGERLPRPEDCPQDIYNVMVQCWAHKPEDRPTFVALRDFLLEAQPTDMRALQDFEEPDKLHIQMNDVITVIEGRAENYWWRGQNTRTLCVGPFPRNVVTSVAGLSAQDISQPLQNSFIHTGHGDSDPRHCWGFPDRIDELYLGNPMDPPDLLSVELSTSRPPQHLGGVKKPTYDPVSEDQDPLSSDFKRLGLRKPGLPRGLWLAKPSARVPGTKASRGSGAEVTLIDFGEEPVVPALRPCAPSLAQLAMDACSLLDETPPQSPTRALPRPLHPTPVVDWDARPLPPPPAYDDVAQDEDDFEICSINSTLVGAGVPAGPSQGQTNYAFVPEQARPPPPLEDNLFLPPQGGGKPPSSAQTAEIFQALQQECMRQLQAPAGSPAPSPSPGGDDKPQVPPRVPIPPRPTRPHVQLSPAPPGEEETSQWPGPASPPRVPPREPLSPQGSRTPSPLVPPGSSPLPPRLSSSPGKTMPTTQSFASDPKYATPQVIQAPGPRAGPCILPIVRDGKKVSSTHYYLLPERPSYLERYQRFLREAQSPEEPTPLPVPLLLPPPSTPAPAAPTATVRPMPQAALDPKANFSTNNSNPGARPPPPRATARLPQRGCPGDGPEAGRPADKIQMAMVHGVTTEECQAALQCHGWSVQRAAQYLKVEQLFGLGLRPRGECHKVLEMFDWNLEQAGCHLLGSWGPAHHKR
The target in assay [6] is Tyrosine-protein kinase BTK (Homo sapiens) (UniProt Q06187). The experiment in a line: Inhibition of full-length recombinant human BTK at 10 uM using KVEKIGEGTYGVVYK as substrate measured after 40 mins in presence of [gamma33P]ATP by scintillation counting method. In short, it runs like this:
(§1)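 Kinase panel of 422 kinases screened by Eurofins KinaseProfiler at a single test-compound concentration of 10 µM.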

For assay [7], the target named is Calcium/calmodulin-dependent protein kinase type 1D (Homo sapiens) (UniProt Q8IU85). The experiment in a line: Inhibition of recombinant full-length human CaMK1delta at 10 uM using calmodulin as substrate measured after 40 mins in presence of [gamma33P]ATP by scintillation counting method.
For assay [8], the target named is Dual specificity tyrosine-phosphorylation-regulated kinase 1A (Homo sapiens) (UniProt Q13627). Put plainly: Inhibition of recombinant full-length human DYRK1A at 10 uM using RRRFRPASPLRGPPK as substrate measured after 40 mins in presence of [gamma33P]ATP by scintillation counting method.
Assay [9] deals with Receptor tyrosine-protein kinase erbB-2 (Homo sapiens), P04626 [G778D]. The experiment in a line: Inhibition of recombinant human ErbB2 G778D mutant (676 to end residues) at 10 uM using poly (Glu, Tyr) 4:1 as substrate measured after 40 mins in presence of [gamma33P]ATP by scintillation counting method.
Assay [10] concerns the target Mitogen-activated protein kinase kinase kinase kinase 2 (Homo sapiens) (UniProt Q12851). The experiment in a line: Inhibition of recombinant human GCK at 10 uM using myelin basic protein as substrate measured after 40 mins in presence of [gamma33P]ATP by scintillation counting method.
For assay [11], the target named is Tyrosine-protein kinase HCK (Homo sapiens) (UniProt P08631). Put plainly: Inhibition of recombinant human HCK (230 to 497 residues) at 10 uM using Cdc2 peptide as substrate measured after 40 mins in presence of [gamma33P]ATP by scintillation counting method.
Assay [12] has as its target Mitogen-activated protein kinase 8 (Homo sapiens) (UniProt P45983). The experiment in a line: Inhibition of recombinant full-length human JNK1alpha1 at 10 uM using ATF2 as substrate measured after 40 mins in presence of [gamma33P]ATP by scintillation counting method.
Assay [13] addresses Myosin light chain kinase 2, skeletal/cardiac muscle (Homo sapiens) (UniProt Q9H1R3). Put plainly: Inhibition of recombinant full-length human MYLK2 at 10 uM using KKLNRTLSFAEPG as substrate measured after 40 mins in presence of [gamma33P]ATP by scintillation counting method.
Assay [14] deals with Serine/threonine-protein kinase Nek9 (Homo sapiens) (UniProt Q8TD19). The experiment in a line: Inhibition of recombinant human NEK9 (1 to 324 residues) at 10 uM using myelin basic protein as substrate measured after 40 mins in presence of [gamma33P]ATP by scintillation counting method.
In assay [15] the target is Serine/threonine-protein kinase PAK 5 (Homo sapiens) (UniProt Q9P286). The experiment in a line: Inhibition of recombinant human PAK5 (425 to end residues) at 10 uM using RRRLSFAEPG as substrate measured after 40 mins in presence of [gamma33P]ATP by scintillation counting method.
Chain of Serine/threonine-protein kinase PAK 5 (Homo sapiens) (Q9P286 whole entry, looked up): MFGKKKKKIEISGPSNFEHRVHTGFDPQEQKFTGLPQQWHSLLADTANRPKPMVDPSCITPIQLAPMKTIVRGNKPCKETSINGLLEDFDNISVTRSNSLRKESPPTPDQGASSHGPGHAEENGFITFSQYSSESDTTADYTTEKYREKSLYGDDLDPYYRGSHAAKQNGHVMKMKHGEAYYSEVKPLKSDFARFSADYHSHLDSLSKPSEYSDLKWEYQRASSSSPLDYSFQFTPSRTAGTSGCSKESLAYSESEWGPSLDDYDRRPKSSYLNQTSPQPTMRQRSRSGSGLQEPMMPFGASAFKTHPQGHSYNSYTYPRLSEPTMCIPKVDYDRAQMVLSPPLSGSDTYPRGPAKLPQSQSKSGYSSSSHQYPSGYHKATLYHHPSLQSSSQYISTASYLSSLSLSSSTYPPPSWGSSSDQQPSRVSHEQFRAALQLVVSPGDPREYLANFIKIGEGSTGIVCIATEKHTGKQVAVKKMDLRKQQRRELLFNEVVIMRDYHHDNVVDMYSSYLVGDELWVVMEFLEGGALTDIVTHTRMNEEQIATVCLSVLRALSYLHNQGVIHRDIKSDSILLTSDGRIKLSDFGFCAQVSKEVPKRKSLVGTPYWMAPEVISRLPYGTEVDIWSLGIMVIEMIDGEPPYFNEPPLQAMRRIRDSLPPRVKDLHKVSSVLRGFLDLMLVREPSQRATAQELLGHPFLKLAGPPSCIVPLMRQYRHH
For assay [16], the target named is Eukaryotic translation initiation factor 2-alpha kinase 3 (Homo sapiens) (UniProt Q9NZJ5). The experiment in a line: Inhibition of recombinant human PEK (536 to end residues) at 10 uM using RSRSRSRSRSRSRSR as substrate measured after 40 mins in presence of [gamma33P]ATP by scintillation counting method.
In assay [17] the test system is Platelet-derived growth factor receptor alpha (Homo sapiens), P16234 [D842V]. Put plainly: Inhibition of recombinant human PDGFRalpha D842V mutant (550 to end residues) at 10 uM using GGMEDIYFEFMGGKKK as substrate measured after 40 mins in presence of [gamma33P]ATP by scintillation counting method.
For assay [18], the target named is Protein kinase C iota type (Homo sapiens) (UniProt P41743). The experiment in a line: Inhibition of recombinant full-length human PKCiota at 10 uM using ERMRPRKRQGSVRRRV as substrate measured after 40 mins in presence of [gamma33P]ATP by scintillation counting method.
The test system of assay [19] is Serine/threonine-protein kinase D1 (Homo sapiens), Q15139 [UNDEFINED MUTATION]. The experiment in a line: Inhibition of recombinant full-length human PKCmu R135A mutant at 10 uM using KKLNRTLSVA as substrate measured after 40 mins in presence of [gamma33P]ATP by scintillation counting method.
The target in assay [20] is STE20-like serine/threonine-protein kinase (Homo sapiens) (UniProt Q9H2G2). The experiment in a line: Inhibition of human SLK (1 to 373 residues) using RLGRDKYKTLRQIRQ as substrate measured after 40 mins in presence of [gamma33P]ATP by scintillation counting method. A digest of the protocol:
as §1

For assay [21], the target named is Tau-tubulin kinase 1 (Homo sapiens) (UniProt Q5TCY1). Put plainly: Inhibition of human TTBK1 (1 to 479 residues) using Casein as substrate measured after 40 mins in presence of [gamma33P]ATP by scintillation counting method.
For assay [22], the target named is Serine/threonine-protein kinase WNK3 (Homo sapiens) (UniProt Q9BYP7). Put plainly: Inhibition of human WNK3 (1 to 434 residues) using myelin basic protein as substrate measured after 40 mins in presence of [gamma33P]ATP by scintillation counting method.
For assay [23], the species on record is Mus musculus. The experiment in a line: Inhibition of recombinant full-length mouse PI3K p110beta/p85beta R123L mutant at 10 uM using phosphatidylinositol-4, 5-bisphosphate as substrate measured after 40 mins by HTRF assay. (TR-FRET usually uses a lanthanide donor and a delayed reading to cut background.)

Calls of active or inactive are those of the source. No cut-off for these calls is given here.

Chain of Tyrosine-protein kinase BTK (Homo sapiens) (Q06187 whole entry): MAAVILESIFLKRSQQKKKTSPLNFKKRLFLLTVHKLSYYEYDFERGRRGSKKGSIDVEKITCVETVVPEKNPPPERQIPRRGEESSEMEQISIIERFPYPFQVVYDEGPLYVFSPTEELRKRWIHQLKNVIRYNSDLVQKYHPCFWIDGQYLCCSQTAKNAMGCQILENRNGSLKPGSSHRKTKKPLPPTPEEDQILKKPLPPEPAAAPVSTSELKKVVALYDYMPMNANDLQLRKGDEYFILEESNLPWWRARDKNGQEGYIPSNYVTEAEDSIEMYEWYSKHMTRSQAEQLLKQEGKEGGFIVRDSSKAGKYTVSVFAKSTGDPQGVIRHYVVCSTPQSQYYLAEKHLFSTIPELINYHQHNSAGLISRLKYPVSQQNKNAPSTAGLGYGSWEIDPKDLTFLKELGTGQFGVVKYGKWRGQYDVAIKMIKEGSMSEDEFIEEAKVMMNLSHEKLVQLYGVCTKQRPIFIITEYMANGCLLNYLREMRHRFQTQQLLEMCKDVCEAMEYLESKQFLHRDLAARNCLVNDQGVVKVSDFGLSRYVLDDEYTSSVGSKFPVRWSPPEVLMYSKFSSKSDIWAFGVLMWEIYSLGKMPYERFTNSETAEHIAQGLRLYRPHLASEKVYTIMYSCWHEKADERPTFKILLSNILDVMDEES
Chain of Peregrin (Homo sapiens) (P55201 whole entry): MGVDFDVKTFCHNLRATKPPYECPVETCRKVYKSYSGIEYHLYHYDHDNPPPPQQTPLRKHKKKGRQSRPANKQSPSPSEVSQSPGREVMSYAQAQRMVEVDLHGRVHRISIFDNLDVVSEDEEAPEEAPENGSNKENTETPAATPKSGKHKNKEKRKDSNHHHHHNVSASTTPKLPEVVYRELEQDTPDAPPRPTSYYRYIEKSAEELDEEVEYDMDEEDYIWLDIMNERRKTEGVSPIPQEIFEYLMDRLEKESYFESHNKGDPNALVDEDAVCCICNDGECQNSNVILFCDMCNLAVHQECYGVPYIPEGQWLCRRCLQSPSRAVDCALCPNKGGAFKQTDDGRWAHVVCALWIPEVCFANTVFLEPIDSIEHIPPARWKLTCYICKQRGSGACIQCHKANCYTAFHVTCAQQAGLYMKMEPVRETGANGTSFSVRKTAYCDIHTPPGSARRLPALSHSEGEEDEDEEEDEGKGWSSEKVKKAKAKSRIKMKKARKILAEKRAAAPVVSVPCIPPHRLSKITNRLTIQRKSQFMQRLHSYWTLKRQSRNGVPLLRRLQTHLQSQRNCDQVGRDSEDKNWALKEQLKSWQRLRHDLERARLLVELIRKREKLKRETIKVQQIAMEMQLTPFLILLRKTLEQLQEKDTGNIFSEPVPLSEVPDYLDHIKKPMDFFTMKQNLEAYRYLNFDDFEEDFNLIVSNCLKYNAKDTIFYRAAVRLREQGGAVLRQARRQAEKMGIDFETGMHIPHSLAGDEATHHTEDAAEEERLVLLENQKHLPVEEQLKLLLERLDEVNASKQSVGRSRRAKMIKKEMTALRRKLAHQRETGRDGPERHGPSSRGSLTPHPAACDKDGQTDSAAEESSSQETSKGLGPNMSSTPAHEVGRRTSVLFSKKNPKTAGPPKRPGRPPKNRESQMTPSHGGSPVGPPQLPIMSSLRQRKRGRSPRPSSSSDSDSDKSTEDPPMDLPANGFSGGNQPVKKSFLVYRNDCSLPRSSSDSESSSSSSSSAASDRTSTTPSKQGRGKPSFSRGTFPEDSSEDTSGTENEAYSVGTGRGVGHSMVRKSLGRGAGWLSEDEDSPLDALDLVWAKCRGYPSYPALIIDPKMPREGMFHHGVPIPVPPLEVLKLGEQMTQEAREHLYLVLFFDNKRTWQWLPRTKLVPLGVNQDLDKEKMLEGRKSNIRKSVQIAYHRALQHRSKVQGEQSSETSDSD
Chain of Mitogen-activated protein kinase 8 (Homo sapiens) (P45983 whole entry): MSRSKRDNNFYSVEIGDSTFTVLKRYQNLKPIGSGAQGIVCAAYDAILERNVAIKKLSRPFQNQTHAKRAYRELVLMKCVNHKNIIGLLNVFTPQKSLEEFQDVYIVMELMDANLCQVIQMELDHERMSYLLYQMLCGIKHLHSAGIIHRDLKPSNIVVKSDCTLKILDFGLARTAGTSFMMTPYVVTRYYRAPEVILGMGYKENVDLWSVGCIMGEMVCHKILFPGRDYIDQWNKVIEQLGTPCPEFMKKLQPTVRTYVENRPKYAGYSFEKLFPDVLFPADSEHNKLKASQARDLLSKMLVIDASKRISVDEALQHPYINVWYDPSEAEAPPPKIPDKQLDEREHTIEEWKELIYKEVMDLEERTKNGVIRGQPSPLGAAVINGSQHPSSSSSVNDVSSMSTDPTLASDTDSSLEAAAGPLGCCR

Consider `CN1C[C@H](Nc2nc3cc[nH]c3c(=O)n2C)C[C@H](c2ccc3c(c2)OCCO3)C1`, for which the Kd in assay [1] worked out at 105 nM. The ΔTm in assay [2] is 2.6 °C. In assay [3], the outcome was Active. For the same molecule, the inhibition result in assay [4], in assay [5], in assay [6], in [7], in assay [8] and in assay [9] was “inactive” throughout. For the same molecule, the inhibition result in assay [10], in assay [11], in assay [12], in [13], in assay [14] and in assay [15] was “inactive” each time. Besides, the inhibition entry in assay [16], in assay [17], in assay [18], in [19], in [20] and in [21] was “inactive” in each case. The inhibition entry in [22] and in assay [23] was “inactive” in each case.

A word on the Kd: it is the constant that tells how readily two partners part at equilibrium. As usually defined, the ΔTm is the change in melting temperature against a reference sample.
